Assay outcomes (PubChem)
HKDC1 inhibitor – HKDC1 (human) hexokinase inhibition; Q2TB90; recombinant HKDC1, G6PDH/diaphorase resazurin coupled fluorescence; inhibition, % at 20 µM; 340,000 compounds, 0.16% hits;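 active means inhibition above about 35% when tested at 20 µM, limit read from the data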;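 further: plate controls were DMSO wells with enzyme for no effect and DMSO wells lacking enzyme for full effect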
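Material: recombinant HKDC1 hexokinase; Amount: HKDC1 at 5 µg/mL; Medium: Tris pH 8.0 buffer with MgCl2, Tween-20, BSA, BME; Schedule: 90 min reaction incubation at room temperature, dark; Technique: coupled resazurin fluorescence, excitation 525 nm, emission 613 nm.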
beta cell repl – inducers of beta-cell replication in MIN6 cells; AID 2380; MIN6 cells proliferation, ATPlite luminescence, 48 h; cells starved in 0.2% serum; 100% = growth in 10% serum; 330,000 compounds, 0.29% hits; proliferation, % at 10 µM;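 active means compounds whose signal lies at least 3.5 SD above the mean of all wells on their plate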;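 further: 0% = DMSO-treated cells in low-serum medium and 100% = 10% serum control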
PvdQ inh – P. aeruginosa PvdQ acylase inhibition. 340,000 compounds, 0.063% hits. inhibition, % at 10 µM. purified PvdQ acylase, fluorescence plate reader. AID 488965; in the data active means inhibition above about 30%, passing the limit was not always enough;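 further: 0% = vehicle neutral wells and 100% = reference inhibitor wells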
IMP-1 inh – inhibitors of Pseudomonas aeruginosa IMP-1 metallo-beta-lactamase | purified IMP-1, nitrocefin hydrolysis, epi-absorbance fluorescence | inhibition, % at 5.6 µM | 290,000 compounds, 0.45% hits;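 active means inhibition above the mean plus 3 SD of all compounds in the same screening run, cut at about 4.5% in these data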;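 further: 0% = IMP-1 with DMSO and 100% = DMSO wells lacking enzyme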
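Assay system: purified IMP-1; Quantity: IMP-1 0.2 nM before substrate addition; Medium: HEPES buffer pH 7.1 with ZnSO4 and Brij 35; Incubation: 15 min enzyme–compound preincubation, then 25 min nitrocefin reaction, 25 °C; Signal: fluorescence quenching readout, ex 480/em 530 nm; Controls: DMSO with and without IMP-1; Repeats: singlicate testing.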
ATG4B inh – ATG4B (human) cysteine protease inhibition; Q9Y4P1; ATG4B cleavage of LC3-PLA2, NBD-HPC fluorescence, 1 h; inhibition, % at 8.33 µM; 340,000 compounds, 0.51% hits; AID 504462; in the data active means inhibition above about 40%
Target sequence (Q9Y4P1 whole entry, looked up): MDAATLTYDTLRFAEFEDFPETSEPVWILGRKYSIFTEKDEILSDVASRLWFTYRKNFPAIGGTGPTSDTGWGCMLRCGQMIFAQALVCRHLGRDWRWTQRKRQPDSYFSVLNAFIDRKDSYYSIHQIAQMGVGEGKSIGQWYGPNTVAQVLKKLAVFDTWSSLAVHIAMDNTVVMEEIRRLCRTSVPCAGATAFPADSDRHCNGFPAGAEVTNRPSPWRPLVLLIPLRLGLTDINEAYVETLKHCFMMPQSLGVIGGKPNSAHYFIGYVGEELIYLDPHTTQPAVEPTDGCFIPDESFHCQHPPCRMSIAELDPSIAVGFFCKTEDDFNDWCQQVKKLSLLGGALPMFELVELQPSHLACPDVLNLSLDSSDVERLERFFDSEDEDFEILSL
VIM-2 inh – inhibitors of Pseudomonas aeruginosa VIM-2 metallo-beta-lactamase; purified VIM-2, nitrocefin hydrolysis, epi-absorbance fluorescence; inhibition, % at 5.6 µM; 290,000 compounds, 0.89% hits; AID 1527;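 active means inhibition above the mean of all tested compounds plus 3 SD, cutoff set per screening run, cut at about 7.5% in these data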;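 further: red hydrolysis product quenches plate fluorescence so inhibitors raise well fluorescence; 0% = enzyme with DMSO and 100% = DMSO without enzyme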
ATG4B confirm – confirmation of human ATG4B inhibitors | inhibition, % at 8.33 µM | shares compounds with ATG4B inh | 320 compounds, 92% hits | ATG4B protease fluorescent substrate cleavage assay; in the data active means inhibition above about 39%
PLA2 counter – counter-screen for ATG4B inhibitors: human phospholipase A2; shares compounds with ATG4B inh; purified PLA2, NBD-C6-HPC fluorescence, 45 min; inhibition, % at 8.33 µM; 1,600 compounds, 66% hits; in the data active means inhibition above about 50%
Target sequence (P04054 whole entry, looked up): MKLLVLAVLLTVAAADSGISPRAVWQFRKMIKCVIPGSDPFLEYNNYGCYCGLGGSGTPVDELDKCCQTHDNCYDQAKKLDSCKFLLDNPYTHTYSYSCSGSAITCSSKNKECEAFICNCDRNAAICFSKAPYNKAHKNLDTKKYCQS
* marks the source's active call; other numbers are inactive results; . = not tested or not shown. In the library only some 2% were active in any assay of this set; here they are far more common.

SMILES	HKDC1 inhibitor	beta cell repl	PvdQ inh	IMP-1 inh	ATG4B inh	VIM-2 inh	PLA2 counter	others
CC(=O)NCC(=O)NC1CC(C)(C)Cc2c1cnn2-c1ccccc1 (stereo not drawn)	-2.4	0.8	-10.3	0.0	-3.3	1.2	.
Cc1ccc(S(=O)(=O)Nc2c(O)c3ccccc3oc2=O)cc1C	-6.4	1.0	7.8	-1.0	-1.8	0.6	.
O=C(Nc1cccc([N+](=O)[O-])c1)C1C2CC/C=C\CCC21 (stereo not drawn)	-2.0	-4.0	-2.0	-2.2	54.0*	-4.4	66.0*
Cc1ccc(C)c(OCc2cc(C(=O)N3CCc4sccc4C3)no2)c1	-0.5	-3.9	-3.7	-2.1	45.8*	-0.8	81.1*
O=C1/C(=C/c2c[nH]c3ccccc23)CCC/C1=C\c1c[nH]c2ccccc12	-10.6	-3.5	-11.9	-1.3	75.5*	0.7	74.5*
CCOc1ccccc1NC(=S)N1CCN(c2cccc(OC)c2)CC1	-5.9	-3.8	-16.5	-3.2	-7.3	-0.8	.
O=C(Oc1cncc(Cl)c1)c1sccc1Cl	11.5	-2.6	-6.3	.	98.3*	.	-11.7
COC(=O)c1cccc(NC(=S)Nc2cccc(Cl)c2C)c1	-4.4	-3.7	3.5	-3.3	57.8*	-2.3	56.1*
O=C(CSCc1c(F)cccc1Cl)NNC(=S)NC1CCCCC1	-4.4	-1.3	-8.9	-1.7	65.6*	-4.6	62.9*
Cc1sc2c(c1C)C(=O)NC(c1ccccc1F)N2 (stereo not drawn)	-10.4	-3.4	-10.3	-1.8	8.0	-2.3	.
NNC(=O)c1ccc(CSc2n[nH]c(=O)[nH]c2=O)cc1	-4.4	-2.7	4.2	-2.5	1.4	-2.6	.
Cc1ccsc1/C=C1\CCc2ccccc2C1=O	16.6	-4.9	4.7	-1.5	45.6*	-3.0	67.8*
N#CCC(=O)N/N=C/c1ccc(OCC(=O)Nc2ccc(F)cc2)cc1	15.2	-2.8	-22.1	-1.9	-4.0	-1.4	.
CC(C)COc1ccc(CNC(=S)NCc2ccccc2)cc1	2.7	-4.9	-5.8	-3.2	64.3*	-4.4	76.2*
Clc1ccc(C2Nc3cccc4cccc(c34)N2)c(Cl)c1	13.3	.	-1.5	.	19.2	.	.
COc1cc2c(cc1NC(=O)C(C)Sc1ccc(NC(C)=O)cc1)oc1ccccc12 (stereo not drawn)	1.5	0.0	-10.7	1.1	43.5*	-2.5	39.1	ATG4B confirm=90.9*
COC1CCCN(Cc2nc(Cc3ccccc3F)no2)C1 (stereo not drawn)	-7.2	-3.9	-13.4	-2.4	-24.5	-4.5	.
Nc1nc(N)nc(COc2ccccc2)n1	-11.0	-1.2	10.2	-2.9	-2.7	1.1	.
Cc1cccc2nc(-c3cccnc3)c(NCCC(C)C)n12	4.4	-1.1	9.5	-1.9	40.5*	-2.5	51.5*
Cc1cccc(N2C(=O)CSC23CCCCC3)c1	17.1	-0.9	4.6	-0.9	-9.5	-1.7	.
CCNc1ccc(Br)cc(C(=O)/C=C/c2ccccc2Cl)c1=O	20.3	-6.0	-1.2	10.6*	51.4*	0.2	-6.7
C/C(N)=C(/C#N)C(=O)CSc1nc2ccccc2c(=O)n1-c1ccc(C)c(Cl)c1	17.1	-5.5	-7.7	-4.0	46.6*	-3.8	48.9
O=C(O)c1cc2c(cc1NC(=O)c1ccccc1C(F)(F)F)OCCCO2	-4.9	-1.3	16.9	-2.2	62.9*	-2.9	63.3*
CC1CC(C)(C)CC2(C1)NC(=O)N(CC(=O)N1CCN(Cc3ccc(C#N)cc3)CC1)C2=O (stereo not drawn)	-3.8	-0.1	-1.5	.	1.2	.	.
NC(=O)c1sc2nc3c(c(-c4ccc(Cl)cc4)c2c1N)CCCC3	-5.2	0.3	-12.9	-1.3	48.7*	1.2	66.0*
SMILES	HKDC1 inhibitor	beta cell repl	PvdQ inh	IMP-1 inh	ATG4B inh	VIM-2 inh	PLA2 counter	others
CCC(=O)Nc1ccc(C(=O)NNC(=O)COc2cc(C)ccc2C)cc1	-6.0	.	-8.6	0.9	-9.6	-4.3	.
C=CCn1c(SCC(=O)Nc2ccc3c(c2)CCC3)nnc1-c1cccs1	-0.1	1.1	-13.9	-3.0	67.3*	-1.1	51.7*
O=C(CCC1CCCN(C2C3CC4CC(C3)CC2C4)C1)NCc1ccc(F)c(F)c1 (stereo not drawn)	-4.0	-3.9	4.4	-0.9	1.2	-0.4	.
Oc1c(Cl)cc(Cl)cc1C=Nc1ccc(N2CCOCC2)cc1	7.1	-2.7	-15.6	-3.1	4.5	0.4	.
CC(C)c1ccc2nc3sc(C(=O)N4CCc5ccccc5C4)c(N)c3cc2c1	-1.0	-4.1	-1.6	-2.3	52.1*	-3.0	48.3	ATG4B confirm=53.7*
CCCN(CC1CC1)C(=O)CSc1ncnc2sc(C)c(C)c12	0.5	2.3	-9.6	-4.0	52.9*	4.6	56.3*
COc1cc(OC)cc(-c2nc3ccccc3c(=O)n2OC(=O)c2ccc(Br)cc2)c1	28.8	0.0	-0.9	-2.9	54.9*	-2.1	28.9	ATG4B confirm=29.8
Cc1ccc(-n2c(SCC(=O)N/N=C/c3c(C)nn(-c4ccccc4)c3C)nc3ccccc3c2=O)cc1	-2.0	-3.3	-4.6	-4.4	40.1*	-3.6	-3.9	ATG4B confirm=77.6*
C=CCn1c(SCC(=O)c2ccccc2)nnc1-c1cc2ccccc2o1	-0.6	-2.4	-14.1	-0.5	61.5*	-0.6	61.8*
Cc1ccc(C)c(OCCN2C(=O)NC3(CCc4ccccc4C3)C2=O)c1 (stereo not drawn)	18.2	0.0	1.3	-3.6	23.1	-2.8	.
OC(c1cc(-c2ccc(Cl)cc2)nc2ccccc12)C1CCCCN1 (stereo not drawn)	-4.7	.	-0.5	-1.1	41.8*	-1.5	52.3*
O=C(Cc1ccc(Cl)cc1)Nc1ccc(N2CCCC2)cc1	-5.3	-2.8	-8.8	0.8	-4.7	-2.6	.
Clc1ccc2c(N/N=C/c3ccccc3Br)ccnc2c1	-7.7	-3.5	1.4	-3.1	48.0*	-1.9	27.1	ATG4B confirm=56.4*
Cn1c(-c2nonc2N)nc2ccccc21	5.0	-2.2	-9.5	-3.7	3.7	-1.5	.
N#Cc1c(-c2ccccc2)nc(SCC(=O)N(c2ccccc2)c2ccccc2)[nH]c1=O	0.5	.	-19.2	0.0	13.2	0.6	.
CCOC(=O)C(=NC(C)CC)NNc1cccc(C(F)(F)F)c1 (stereo not drawn)	-6.4	-3.6	-7.6	-1.8	40.2*	-3.6	4.2
Cc1ccc(C(=O)CNc2ccc(C)c(Cl)c2)cc1	-3.5	-0.5	9.2	-3.7	5.6	-1.0	.
